Shown are actives, neighbours in structure and some others; about 0.72% of the full set was active somewhere.
mIAP activ: mouse IAP activation; muIAP, CDP-Star luminescence, 30 min; hits give high values; 1 = vehicle-only enzyme signal, 0 = enzyme-free wells; activation factor at 10 µM; 0.24% of 330,000 active;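 active = activation factor of at least 2 at 20 µM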
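System: Mouse IAP enzyme | Also added: CDP-Star substrate | Dosing: Compounds dispensed in DMSO | Schedule: 30 min enzyme-substrate-compound incubation at room temperature | Technique: Chemiluminescence readout | Control set: DMSO-only wells and no-enzyme negative control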
bIAP act: increases bovine intestinal alkaline phosphatase activity | purified bovine IAP, CDP-star luminescence, 30 min; hits give high values; fold of DMSO-control signal, blank-subtracted | 0.17% of 200,000 active | activation factor at 20 µM;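 active = activation factor of 2 or more at 20 µM, a signal rise over negative controls twice the positive control's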
hIAP inh: blocks human intestinal alkaline phosphatase | purified IAP, CDP-Star luminescence, 30 min | 0.12% of 330,000 active | AID 2544 | P09923 | inhibition, % at 10 µM;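 active = inhibition reaching a set limit with compound at 10 µM in the primary screen, cut at about 35% in these data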;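 also: plate controls were DMSO wells with enzyme for no effect and no-enzyme buffer wells for full effect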
Target sequence (P09923 whole entry, looked up): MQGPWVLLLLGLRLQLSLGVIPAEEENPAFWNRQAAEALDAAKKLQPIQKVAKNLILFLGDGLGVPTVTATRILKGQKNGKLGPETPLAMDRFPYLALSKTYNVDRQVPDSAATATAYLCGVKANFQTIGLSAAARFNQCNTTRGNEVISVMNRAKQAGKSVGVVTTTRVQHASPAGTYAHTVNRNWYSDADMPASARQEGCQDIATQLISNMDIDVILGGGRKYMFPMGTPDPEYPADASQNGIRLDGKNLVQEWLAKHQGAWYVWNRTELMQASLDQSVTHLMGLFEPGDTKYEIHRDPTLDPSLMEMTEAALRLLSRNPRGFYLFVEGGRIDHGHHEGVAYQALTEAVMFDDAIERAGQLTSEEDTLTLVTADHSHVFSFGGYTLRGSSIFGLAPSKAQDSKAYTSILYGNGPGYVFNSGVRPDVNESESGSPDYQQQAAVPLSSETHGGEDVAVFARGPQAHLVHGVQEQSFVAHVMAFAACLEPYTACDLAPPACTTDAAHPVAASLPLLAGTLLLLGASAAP
bIAP inhibitor: blocks bovine intestinal alkaline phosphatase activity; 190,000 tested, under 10 active; purified bovine IAP, CDP-star luminescence, 30 min; AID 1019; inhibition, % at 20 µM;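 active = over 50% inhibition of intestinal alkaline phosphatase at 20 µM in the single-dose screen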
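Assay system – bovine IAP enzyme · Quantity – bovine IAP at 1/65,000,000 final dilution · Detection – CDP-star luminescence signal · Times – 30 min reaction at room temperature · Also added – CDP-star substrate at 30 µM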
mIAP block: mouse IAP inhibition | purified mouse IAP, CDP-Star luminescence, 30 min | inhibition, % at 10 µM | 0.2% of 330,000 active | AID 2806;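 active = inhibition of at least 40% at 10 µM in the primary screen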;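 also: plate controls were DMSO with enzyme for no effect and no enzyme wells for full effect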
hIAP act: increases human intestinal alkaline phosphatase activity; activation factor at 10 µM; AID 2524; purified human IAP, CDP-Star luminescence, 30 min; hits give high values; 1 = vehicle-only enzyme, 0 = enzyme-free background; 0.16% of 330,000 active;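 active = activation factor of the enzyme at least 2-fold when tested at 20 µM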
* = called active by the depositor.

Screening Nc1ccc2nc(CCCCCCCCc3nc4ccc(N)cc4[nH]3)[nH]c2c1 returned mIAP activ 1.1, bIAP act 2*, hIAP inh -44.0, bIAP inhibitor -95.4, mIAP block -10.4 and hIAP act 1.44.
`O=C(Nc1ccc(Cl)c(C(F)(F)F)c1)NC1CC2CCCC(C1)N2C1CC1` (stereo not drawn) gave mIAP activ 4.37*, hIAP inh 7.9, mIAP block -337.1 and hIAP act 0.921.
Screening CCOC(=O)c1c(NC(=O)CN2CCCCC2)sc2c1CCC(C=O)=C2Cl returned mIAP activ 0.514, bIAP act 0.9, hIAP inh 8.2, bIAP inhibitor 8.3, mIAP block 48.6* and hIAP act 0.918.
Screening S=C(NCCc1ccc(Cl)cc1)Nc1ccc(Cl)cc1Cl returned mIAP activ 2.33*, bIAP act 1, hIAP inh 5.8, bIAP inhibitor -0.6, mIAP block -133.4 and hIAP act 0.942.
C[C@H](CO)N1C[C@H](C)[C@@H](CN(C)C(=O)NC2CCCCC2)Oc2ccc(NC(=O)Nc3ccc(C(F)(F)F)cc3)cc2C1=O was read as mIAP activ 2.3*, hIAP inh -10.3, mIAP block -130.4 and hIAP act 1.1.
`Cc1ccc(NC(=S)NCCN(C2CCCCC2)C2CCCC2)cc1` gave mIAP activ 1.59, bIAP act 0.4, hIAP inh -12.5, mIAP block -59.2 and hIAP act 1.12.
O=c1c(O)c(-c2ccccc2)oc2cc(O)cc(O)c12 was read as mIAP activ 0.943, hIAP inh -22.3, mIAP block 5.7 and hIAP act 1.22.
CC1CCCN(S(=O)(=O)c2cc3c4c(c2)CCN4C(=O)CC3)C1 (stereo not drawn) was read as mIAP activ 1.02, hIAP inh -4.3, mIAP block -2.3 and hIAP act 1.04.
`Cc1ccc(OC(F)F)c(NC(=O)Nc2cccc(C(F)(F)F)c2)c1` gave mIAP activ 2.06*, bIAP act 0.7, hIAP inh -2.5, bIAP inhibitor 27.7, mIAP block -105.9 and hIAP act 1.02.
Screening CCN(CC)S(=O)(=O)c1ccc(C)c(NC(=S)NC2CCCCC2)c1 returned mIAP activ 2.04*, hIAP inh -3.2, mIAP block -104.1 and hIAP act 1.03.
Cc1ccc(NC(=S)NC2CCCCC2)cc1S(=O)(=O)N(C)C was read as mIAP activ 2.36*, bIAP act 1.2, hIAP inh -35.3, bIAP inhibitor -22.9, mIAP block -136.0 and hIAP act 1.35.
For CC(=O)c1ccc(S(=O)(=O)N2CCC(NC(=O)Nc3cccc(F)c3)CC2)cc1 the results were mIAP activ 1.21, bIAP act 1.1, hIAP inh -21.1, bIAP inhibitor -13.0, mIAP block -21.3 and hIAP act 1.21.
For Cc1cccc(NC(=O)c2cn(-c3ccccc3)nc2-c2ccccc2)c1 the results were mIAP activ 2.59*, bIAP act 0.9, hIAP inh -9.3, bIAP inhibitor 6.2, mIAP block -159.1 and hIAP act 1.09.
Screening CN(C)S(=O)(=O)c1cccc(-c2nn(-c3ccccc3)cc2/C=C2\SC(=S)NC2=O)c1 returned bIAP act 2.1* and bIAP inhibitor -108.0.
`COc1ccc(C(=O)NNC(=S)NC(=O)/C=C/c2cccs2)cc1` gave mIAP activ 0.791, bIAP act 1.1, hIAP inh -25.3, bIAP inhibitor -9.2, mIAP block 20.9 and hIAP act 1.25.
C[C@H](CO)N1C[C@H](C)[C@H](CN(C)S(=O)(=O)c2cccs2)Oc2ccc(NC(=O)Nc3ccc4c(c3)OCO4)cc2CC1=O was read as mIAP activ 2.29*, hIAP inh -2.0, mIAP block -129.0 and hIAP act 1.02.
For Cc1cccc(C)c1NS(=O)(=O)c1c(C(=O)N2CCCCC2)c(C)n(C)c1C the results were mIAP activ 1, hIAP inh 8.1, mIAP block -0.5 and hIAP act 0.919.
`O=c1oc(-c2cccs2)nc2sc3c(c12)CCC3` gave mIAP activ 1, bIAP act 1, hIAP inh -16.4, bIAP inhibitor 2.6, mIAP block -0.2 and hIAP act 1.16.
Screening O=C(COC(=O)c1cc(=O)[nH]c(=O)[nH]1)Nc1cccc(Cl)c1 returned mIAP activ 1.09, hIAP inh -10.8, mIAP block -9.3 and hIAP act 1.11.
